Measurements reported in article PMC5598375 (Toxicology Reports, 2014).
Marks after values point to notes of the source that are not given here.

Experiments:
[1] = tested on: 48 h-larvae mwh +/+ flr^3; test: Wing spot test; type: in vivo, Drosophila melanogaster; conditions: for Small single spots (1–2 cells), statistical diagnosis / Total spots, statistical diagnosis: m = 2; for Small single spots (1–2 cells), statistical diagnosis / Total spots, statistical diagnosis / Large single spots (>cells), statistical diagnosis / Twin spots, statistical diagnosis: vs control; for Large single spots (>cells), statistical diagnosis / Twin spots, statistical diagnosis: m = 5
Summary of the method: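 Crosses: mwh/mwh females × flr3/TM3,Bds males mated 2 h, eggs laid over 2 h. 48 h larvae were collected on 20% sucrose, washed in 24 ± 1 °C water, held 24 h in the dark on filter paper with PP-IX (0–69 mM in 5% sucrose), then fed CrO3 (0.025–2.5 mM) in instant medium, in triplicate. Non-Ser wings were scored at 40× for small (1–2 cells), large and twin spots. Frei–Würgler one-sided test, α=β=0.05, m multiplication factor.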

[2] = tested on: 48 h-old mwh+/+flr^3 larvae; test: Toxicity test; type: in vivo, Drosophila melanogaster; conditions: for % of non-viable larvae / No. of viable larvae ± SEM: 500 larvae

In the case of `[O]=[Cr](=[O])=[O]` [CrO3, chromium trioxide], the “Large single spots (>cells) per wing” value ([1]; CrO3 0.025 mM, 120 wings) is reported as 0.04 spots per wing, the “Large single spots (>cells), number of spots” value (“Large single spots … of spots” below) ([1]; CrO3 0.025 mM, 120 wings) is reported as 5 and the “Small single spots (1–2 cells) per wing” value ([1]; CrO3 0.025 mM, 120 wings) is reported as 0.26 spots per wing. The “Small single spots (1–2 cells), number of spots” value (shortened to “Small single spots … of spots”) ([1]; CrO3 0.025 mM, 120 wings) was 31, the “Total spots per wing” value ([1]; CrO3 0.025 mM, 120 wings) was 0.33 spots per wing and the “Total spots, number of spots” value ([1]; CrO3 0.025 mM, 120 wings) was 40. The “Twin spots per wing” value ([1]; CrO3 0.025 mM, 120 wings) was 0.03 spots per wing, the “Twin spots, number of spots” value ([1]; CrO3 0.025 mM, 120 wings) was 4 and the “Small single spots (1–2 cells), statistical diagnosis” value ([1]; CrO3 0.025 mM) was “−”. The “Total spots, statistical diagnosis” value ([1]; CrO3 0.025 mM) was “−”, the “Large single spots (>cells), statistical diagnosis” value ([1]; CrO3 0.025 mM) was “−” and the “Statistical significance of spot induction vs control” value ([1]; CrO3 0.25 mM and higher, all kinds of spots) was “Statistical significant differences were found for all kinds of spots”. The “Large single spots (>cells) per wing” value ([1]; CrO3 0.25 mM, 150 wings) was 0.11 spots per wing, the “Large single spots … of spots” value ([1]; CrO3 0.25 mM, 150 wings) was 16 and the “Small single spots (1–2 cells) per wing” value ([1]; CrO3 0.25 mM, 150 wings) was 0.43 spots per wing. The “Small single spots … of spots” value ([1]; CrO3 0.25 mM, 150 wings) was 64, the “Total spots per wing” value ([1]; CrO3 0.25 mM, 150 wings) was 0.59 spots per wing and the “Total spots, number of spots” value ([1]; CrO3 0.25 mM, 150 wings) was 88. The “Twin spots per wing” value ([1]; CrO3 0.25 mM, 150 wings) was 0.05 spots per wing, the “Twin spots, number of spots” value ([1]; CrO3 0.25 mM, 150 wings) was 8 and the “Small single spots (1–2 cells), statistical diagnosis” value ([1]; CrO3 0.25 mM) was “+”. For the same compound, the “Total spots, statistical diagnosis” value ([1]; CrO3 0.25 mM) was “+”, the “Large single spots (>cells), statistical diagnosis” value ([1]; CrO3 0.25 mM) was “−” and the “Twin spots, statistical diagnosis” value ([1]; CrO3 0.25 mM) was “+”. For the same compound, the “Large single spots (>cells) per wing” value ([1]; CrO3 1.25 mM, 118 wings) was 0.36 spots per wing, the “Large single spots … of spots” value ([1]; CrO3 1.25 mM, 118 wings) was 42 and the “Small single spots (1–2 cells) per wing” value ([1]; CrO3 1.25 mM, 118 wings) was 0.63 spots per wing. For the same compound, the “Small single spots … of spots” value ([1]; CrO3 1.25 mM, 118 wings) was 74, the “Total spots per wing” value ([1]; CrO3 1.25 mM, 118 wings) was 1.12 spots per wing and the “Total spots, number of spots” value ([1]; CrO3 1.25 mM, 118 wings) was 132. For the same compound, the “Twin spots per wing” value ([1]; CrO3 1.25 mM, 118 wings) was 0.14 spots per wing, the “Twin spots, number of spots” value ([1]; CrO3 1.25 mM, 118 wings) was 16 and the “Small single spots (1–2 cells), statistical diagnosis” value ([1]; CrO3 1.25 mM) was “+”. For the same compound, the “Total spots, statistical diagnosis” value ([1]; CrO3 1.25 mM) was “+”, the “Large single spots (>cells), statistical diagnosis” value ([1]; CrO3 1.25 mM) was “+” and the “Twin spots, statistical diagnosis” value ([1]; CrO3 1.25 mM) was “+”. For the same compound, the “Large single spots (>cells) per wing” value ([1]; CrO3 2.0 mM, 80 wings) was 0.52 spots per wing, the “Large single spots … of spots” value ([1]; CrO3 2.0 mM, 80 wings) was 42 and the “Small single spots (1–2 cells) per wing” value ([1]; CrO3 2.0 mM, 80 wings) was 0.81 spots per wing. For the same compound, the “Small single spots … of spots” value ([1]; CrO3 2.0 mM, 80 wings) was 65, the “Total spots per wing” value ([1]; CrO3 2.0 mM, 80 wings) was 1.79 spots per wing and the “Total spots, number of spots” value ([1]; CrO3 2.0 mM, 80 wings) was 143. For the same compound, the “Twin spots per wing” value ([1]; CrO3 2.0 mM, 80 wings) was 0.45 spots per wing, the “Twin spots, number of spots” value ([1]; CrO3 2.0 mM, 80 wings) was 36 and the “Small single spots (1–2 cells), statistical diagnosis” value ([1]; CrO3 2.0 mM) was “+”. For the same compound, the “Total spots, statistical diagnosis” value ([1]; CrO3 2.0 mM) was “+”, the “Large single spots (>cells), statistical diagnosis” value ([1]; CrO3 2.0 mM) was “+” and the “Twin spots, statistical diagnosis” value ([1]; CrO3 2.0 mM) was “+”. The “Large single spots (>cells) per wing” value ([1]; CrO3 2.5 mM, 120 wings) was 1.97 spots per wing, the “Large single spots … of spots” value ([1]; CrO3 2.5 mM, 120 wings) was 236 and the “Small single spots (1–2 cells) per wing” value ([1]; CrO3 2.5 mM, 120 wings) was 2.87 spots per wing. For the same compound, the “Small single spots … of spots” value ([1]; CrO3 2.5 mM, 120 wings) was 344, the “Total spots per wing” value ([1]; CrO3 2.5 mM, 120 wings) was 6.95 spots per wing and the “Total spots, number of spots” value ([1]; CrO3 2.5 mM, 120 wings) was 834. The “Twin spots per wing” value ([1]; CrO3 2.5 mM, 120 wings) was 2.11 spots per wing, the “Twin spots, number of spots” value ([1]; CrO3 2.5 mM, 120 wings) was 254 and the “Small single spots (1–2 cells), statistical diagnosis” value ([1]; CrO3 2.5 mM) was “+”. The “Total spots, statistical diagnosis” value ([1]; CrO3 2.5 mM) was “+”, the “Large single spots (>cells), statistical diagnosis” value ([1]; CrO3 2.5 mM) was “+” and the “Twin spots, statistical diagnosis” value ([1]; CrO3 2.5 mM) was “+”. The “Frequency of mutation relative to the control group” value ([1]; higher CrO3 concentration (2.5 mM)) was 20 times, the “% of non-viable larvae” value ([2]; CrO3 0.25 mM) was 10% and the “No. of viable larvae ± SEM” value ([2]; CrO3 0.25 mM) was 448 ± 0.3. The “No. of viable larvae ± SEM” value ([2]; CrO3 2.0 mM) was 325 ± 2.8, the “% of non-viable larvae” value ([2]; CrO3 2.0 mM, significant to p < 0.05 compared with control) was 35 ^* % and the Mortality ([2]; CrO3 2.5 mM) was 61%. For the same compound, the “Reduction of viability over the control” value ([2]; CrO3 2.5 mM) was 45%, the “No. of viable larvae ± SEM” value ([2]; CrO3 2.5 mM) was 194 ± 0.8 and the “% of non-viable larvae” value ([2]; CrO3 2.5 mM, significant to p < 0.05 compared with control) was 61 ^* %. The “Toxicity compared to the control” value ([2]; CrO3 2 and 2.5 mM) was “toxic”.
